≈ marks a conversion by molar mass, not a printed value.
Assays:
Staphylococcus aureus [1] = experiment: Antibacterial activity against methicillin-resistant Staphylococcus aureus USA300 by broth microdilution method
Escherichia coli [2] = experiment: Bactericidal activity against Escherichia coli DH10beta harboring pHuLUC3 after 18 to 20 hrs by microdilution method; assay type: functional
Method in brief: (§1)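 EUCAST broth microdilution in LB broth. Inoculum prepared by direct colony suspension from 20–24 h LB agar (E. coli DH10β) or 5% sheep blood BHI agar (MRSA USA300) growth. Final inoculum 2×10^4 CFU/mL, 18–20 h aerobic at 37 °C, growth read on a plate reader, at least duplicate.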

Staphylococcus aureus [3] = experiment: Antibacterial activity against methicillin-resistant Staphylococcus aureus USA300 after 18 to 20 hrs by microdilution method; assay type: functional; method in brief: as §1
Escherichia coli [4] = experiment: Antibacterial activity against Escherichia coli DH10beta harboring pHuLUC3 after 18 to 20 hrs by microdilution method; assay type: functional; method in brief: as §1
Saccharomyces cerevisiae = experiment: Antibacterial activity against Saccharomyces cerevisiae after 18 to 20 hrs by microdilution method
Method in brief: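 Microdilution in YEP broth against wild-type yeast grown on YEP agar. Final inoculum 1×10^5 CFU/mL. Read after 18–20 h aerobic incubation at 30 °C on plate reader, at least one duplicate.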

[5] = tested on: Mycolicibacterium smegmatis; experiment: Antimycobacterial activity against Mycobacterium smegmatis MC2 155 after 94 to 98 hrs by microdilution method; assay type: functional; conditions: str. MC2 155
Method in brief: (§2)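 Microdilution in TSB broth. Inoculum from colonies grown 96 h on TSA, final 1×10^5 CFU/mL, aerobic 94–98 h at 37 °C, growth read on a plate reader, at least duplicate.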

Staphylococcus aureus [6] = experiment: Bactericidal activity against methicillin-resistant Staphylococcus aureus USA300 after 18 to 20 hrs by microdilution method; assay type: functional; method in brief: as §1
[7] = tested on: Mycolicibacterium smegmatis; experiment: Bactericidal activity against Mycobacterium smegmatis MC2 155 after 96 hrs by microdilution method; assay type: functional; conditions: str. MC2 155, 96 h; method in brief: as §2

Structure (SMILES) | MIC (Staphylococcus aureus [1]) [µg/mL] | MBC (Escherichia coli [2]) [µg/mL] | MIC (Staphylococcus aureus [3]) [µg/mL] | MIC (Escherichia coli [4]) [µg/mL] | MIC (Saccharomyces cerevisiae) [µg/mL] | MIC [5] [µg/mL] | MBC (Staphylococcus aureus [6]) [µg/mL] | MBC [7] [µg/mL]
O=C(N[C@H](CO)[C@H](O)c1ccc([N+](=O)[O-])cc1)C(Cl)Cl [CHLORAMPHENICOL] | 4 to 32 (≈ 12.4 to 99 µM) |  |  |  |  |  |  | 
O=C(c1ccccc1C(F)(F)F)N(/N=N/c1ccc([N+](=O)[O-])cc1Br)c1ccc([N+](=O)[O-])cc1Br |  | 64 (≈ 104 µM) | > 128 | 64 (≈ 104 µM) | > 128 | > 128 |  | 
NC[C@H]1O[C@H](O[C@H]2[C@H](O)[C@@H](O[C@H]3O[C@H](CO)[C@@H](O)[C@H](N)[C@H]3O)[C@H](N)C[C@@H]2N)[C@H](N)C[C@@H]1O [TOBRAMYCIN] | 0.5 to 2 (≈ 1.07 to 4.28 µM) |  |  |  |  |  |  | 
O=C(c1ccncc1)N(/N=N/c1ccc([N+](=O)[O-])cc1Br)c1ccc([N+](=O)[O-])cc1Br |  | 32 (≈ 58.2 µM) | 32 (≈ 58.2 µM) | 32 (≈ 58.2 µM) | > 128 | 128 (≈ 233 µM) | 32 (≈ 58.2 µM) | > 128
O=C(CCl)N(/N=N/c1ccc(C(F)(F)F)cc1C(F)(F)F)c1ccc(C(F)(F)F)cc1C(F)(F)F |  |  | > 128 |  | > 128 |  | > 128 | 
O=C(c1ccccc1F)N(/N=N/c1ccc([N+](=O)[O-])cc1Cl)c1ccc([N+](=O)[O-])cc1Cl |  | 128 (≈ 268 µM) | > 128 | 64 (≈ 134 µM) | > 128 | > 128 |  | 
CC(=O)N(/N=N/c1ccc([N+](=O)[O-])cc1)c1ccc([N+](=O)[O-])cc1 |  | 128 (≈ 389 µM) | > 128 | 64 (≈ 194 µM) | > 128 | > 128 |  | 
O=C(O)c1cn(C2CC2)c2cc(N3CCNCC3)c(F)cc2c1=O [CIPROFLOXACIN] | 0.125 to 64 (≈ 0.377 to 193 µM) |  |  |  |  |  |  | 
COC(=O)N(/N=N/c1ccc([N+](=O)[O-])cc1Cl)c1ccc([N+](=O)[O-])cc1Cl |  | 128 (≈ 309 µM) | 32 (≈ 77.3 µM) | 64 (≈ 155 µM) | > 128 | 128 (≈ 309 µM) | 32 (≈ 77.3 µM) | > 128
O=C(c1ccccc1)N(/N=N/c1ccc([N+](=O)[O-])cc1Cl)c1ccc([N+](=O)[O-])cc1Cl |  | 32 (≈ 69.5 µM) | 32 (≈ 69.5 µM) | 32 (≈ 69.5 µM) | > 128 | 128 (≈ 278 µM) | 32 (≈ 69.5 µM) | > 128
O=C(c1ccccc1C(F)(F)F)N(/N=N/c1ccc([N+](=O)[O-])cc1Cl)c1ccc([N+](=O)[O-])cc1Cl |  | 128 (≈ 242 µM) | > 128 | 64 (≈ 121 µM) | > 128 | > 128 |  | 
O=C(c1ccccc1C(F)(F)F)N(/N=N/c1ccc([N+](=O)[O-])cc1C(F)(F)F)c1ccc([N+](=O)[O-])cc1C(F)(F)F |  | 128 (≈ 215 µM) | > 128 | 128 (≈ 215 µM) | > 128 | > 128 |  | 
O=C(c1cccnc1)N(/N=N/c1ccc([N+](=O)[O-])c(C(F)(F)F)c1)c1ccc([N+](=O)[O-])c(C(F)(F)F)c1 |  | 64 (≈ 121 µM) | 4 (≈ 7.57 µM) | 32 (≈ 60.6 µM) | > 128 | 64 (≈ 121 µM) | 4 (≈ 7.57 µM) | > 128
O=C(c1cccnc1)N(/N=N/c1ccc([N+](=O)[O-])cc1Br)c1ccc([N+](=O)[O-])cc1Br |  | 32 (≈ 58.2 µM) | 32 (≈ 58.2 µM) | 16 (≈ 29.1 µM) | > 128 | 64 (≈ 116 µM) | 32 (≈ 58.2 µM) | 128 (≈ 233 µM)
O=C(c1ccncc1)N(/N=N/c1ccc([N+](=O)[O-])cc1)c1ccc([N+](=O)[O-])cc1 |  | 32 (≈ 81.6 µM) | 128 (≈ 326 µM) | 16 (≈ 40.8 µM) | > 128 | > 128 | 128 (≈ 326 µM) | 
O=C(c1cccc(C(F)(F)F)c1)N(/N=N/c1ccc([N+](=O)[O-])cc1Br)c1ccc([N+](=O)[O-])cc1Br |  | 64 (≈ 104 µM) | 8 (≈ 13 µM) | 32 (≈ 51.9 µM) | > 128 | 128 (≈ 207 µM) | 8 (≈ 13 µM) | > 128
O=C(c1cccnc1)N(/N=N/c1ccc([N+](=O)[O-])cc1)c1ccc([N+](=O)[O-])cc1 |  | 16 (≈ 40.8 µM) | 64 (≈ 163 µM) | 8 (≈ 20.4 µM) | > 128 | > 128 | 128 (≈ 326 µM) | 
Fc1ccc(/N=N/Nc2ccc(F)cc2C(F)(F)F)c(C(F)(F)F)c1 |  |  | > 128 | > 128 | > 128 | > 128 |  | 
O=C(c1ccncc1)N(/N=N/c1ccc([N+](=O)[O-])c(C(F)(F)F)c1)c1ccc([N+](=O)[O-])c(C(F)(F)F)c1 |  | 32 (≈ 60.6 µM) | 2 (≈ 3.79 µM) | 32 (≈ 60.6 µM) | > 128 | 64 (≈ 121 µM) | 2 (≈ 3.79 µM) | > 128
CC(=O)OCC(=O)N(/N=N/c1ccc([N+](=O)[O-])cc1Br)c1ccc([N+](=O)[O-])cc1Br |  | 64 (≈ 117 µM) | 8 (≈ 14.7 µM) | 64 (≈ 117 µM) | > 128 | > 128 | 16 (≈ 29.4 µM) | 
